# In ChEMBL document CHEMBL1152955, “Synthetic resveratrol aliphatic acid inhibits TLR2-mediated apoptosis and an involvement of Akt/GSK3beta pathway” (Bioorg Med Chem, 2009):
# Activity calls are given as the source filed them. The calls are words filed in the database; no cut-off is given here.
# What was measured:
# [1] = biological target: Toll-like receptor 2 (Homo sapiens) (UniProt O60603); experiment: Inhibition of TLR2-mediated apoptosis in human HEK293 cells at 100 uM treated for 24 hrs measured after 24 hrs of serum deprivation by TUNEL assay; assay type: cell-based
# How it was run: (§1)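 With or without 100 uM for 24 h, then serum deprivation 0, 12 or 24 h, in HEK293 or TLR2/HEK293 cells (RPMI-1640, 10% heat-inactivated FBS). Nucleosomal DNA fragmentation detected by in situ TUNEL kit; apoptotic and total cells counted in random fields to give percent apoptotic cells; mean ± SEM of three independent experiments.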
# [2] = biological target: Toll-like receptor 2 (Homo sapiens) (UniProt O60603); experiment: Inhibition of TLR2 in human HEK293 cells stably transfected with TLR2 assessed as decrease in Akt phosphorylation level at Ser473 at 100 uM treated for 24 hrs measured after serum deprivation by Western blotting; assay type: cell-based
# How it was run: (§2)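 Parental HEK293 or TLR2/HEK293 cells (RPMI-1640, 10% heat-inactivated FBS, 37 °C, 5% CO2) exposed to 0, 10 or 100 uM for 24 h, then serum-deprived 0, 12 or 24 h. RIPA lysates of equal cell numbers run on 12% SDS-PAGE; phospho-Akt (Ser473) and total Akt probed by Western blot, milk block, primary antibody overnight at 4 °C.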
# [3] = biological target: Toll-like receptor 2 (Homo sapiens) (UniProt O60603); experiment: Inhibition of TLR2 in human HEK293 cells assessed as decrease in GSK3-beta phosphorylation level at 100 uM treated for 24 hrs measured after serum deprivation by Western blotting; assay type: cell-based
# How it was run: (§3)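 Cells given 0, 10 or 100 uM for 24 h before 0, 12 or 24 h serum deprivation; HEK293 and TLR2/HEK293 lines cultured in RPMI-1640 plus 10% heat-inactivated FBS. Harvested cells lysed in RIPA buffer, 12% SDS-PAGE, nitrocellulose transfer, immunoblotted for phospho-GSK3beta and total GSK3beta, ECL read-out; mean ± SEM, three independent experiments.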
# [4] = biological target: Toll-like receptor 2 (Homo sapiens) (UniProt O60603); experiment: Inhibition of TLR2 in human HEK293 cells assessed as decrease in Akt phosphorylation level at Ser473 at 10 uM treated for 24 hrs measured after serum deprivation by Western blotting; assay type: cell-based; how it was run: as §2
# [5] = biological target: Toll-like receptor 2 (Homo sapiens) (UniProt O60603); experiment: Inhibition of TLR2 in human HEK293 cells assessed as decrease in Akt phosphorylation level at Ser473 at 100 uM treated for 24 hrs measured after serum deprivation by Western blotting; assay type: cell-based; how it was run: as §2
# [6] = biological target: Toll-like receptor 2 (Homo sapiens) (UniProt O60603); experiment: Inhibition of TLR2-mediated apoptosis in human HEK293 cells at 100 uM treated for 24 hrs measured after 12 hrs of serum deprivation by TUNEL assay; assay type: cell-based; how it was run: as §1
# [7] = biological target: Toll-like receptor 2 (Homo sapiens) (UniProt O60603); experiment: Inhibition of TLR2 in human HEK293 cells stably transfected with TLR2 assessed as decrease in GSK3-beta phosphorylation level at 100 uM treated for 24 hrs measured after serum deprivation by Western blotting; assay type: cell-based; how it was run: as §3
# [8] = biological target: Toll-like receptor 2 (Homo sapiens) (UniProt O60603); experiment: Inhibition of TLR2 in human HEK293 cells assessed as decrease in GSK3-beta phosphorylation level at 10 uM treated for 24 hrs measured after serum deprivation by Western blotting; assay type: cell-based; how it was run: as §3
# HEK293 [9] = experiment: Inhibition of TLR2 expression in human HEK293 cells stably transfected with TLR2 at 100 uM treated for 24 hrs measured after serum deprivation by Western blotting; assay type: functional, cell-based
# How it was run: (§4)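 HEK293 and TLR2-stably-transfected HEK293 cells in RPMI-1640 with 10% heat-inactivated FBS, 37 °C, 5% CO2; compound at 0, 10 or 100 uM for 24 h, then serum deprivation for 0, 12 or 24 h. Equal cell numbers lysed in RIPA buffer, 12% SDS-PAGE, nitrocellulose, anti-TLR2 immunoblot with GAPDH antibody, chemiluminescent detection; mean ± SEM of three independent experiments.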
# Albumin = Albumin (Homo sapiens, UniProt P02768); experiment: Binding affinity to human serum albumin; assay type: ADME; conditions: isolated protein
# [10] = biological target: Toll-like receptor 2 (Homo sapiens) (UniProt O60603); experiment: Inhibition of TLR2 in human HEK293 cells stably transfected with TLR2 assessed as decrease in GSK3-beta phosphorylation level at 10 uM treated for 24 hrs measured after serum deprivation by Western blotting; assay type: cell-based; how it was run: as §3
# HEK293 [11] = experiment: Inhibition of TLR2 expression in human HEK293 cells stably transfected with TLR2 at 10 uM treated for 24 hrs measured after serum deprivation by Western blotting; assay type: functional, cell-based; how it was run: as §4
# HEK293 [12] = experiment: Inhibition of TLR2 expression in human HEK293 cells at 10 uM treated for 24 hrs measured after serum deprivation by Western blotting; assay type: functional, cell-based; how it was run: as §4
# [13] = biological target: Toll-like receptor 2 (Homo sapiens) (UniProt O60603); experiment: Inhibition of TLR2-mediated apoptosis in human HEK293 cells stably transfected with TLR2 at 100 uM treated for 24 hrs measured after 24 hrs of serum deprivation by TUNEL assay; assay type: cell-based; how it was run: as §1
# [14] = biological target: Toll-like receptor 2 (Homo sapiens) (UniProt O60603); experiment: Inhibition of TLR2 in human HEK293 cells stably transfected with TLR2 assessed as decrease in Akt phosphorylation level at Ser473 at 10 uM treated for 24 hrs measured after serum deprivation by Western blotting; assay type: cell-based; how it was run: as §2
# [15] = biological target: Toll-like receptor 2 (Homo sapiens) (UniProt O60603); experiment: Inhibition of TLR2-mediated apoptosis in human HEK293 cells stably transfected with TLR2 at 100 uM treated for 24 hrs measured after 12 hrs of serum deprivation by TUNEL assay; assay type: cell-based; how it was run: as §1
# HEK293 [16] = experiment: Inhibition of TLR2 expression in human HEK293 cells at 100 uM treated for 24 hrs measured after serum deprivation by Western blotting; assay type: functional, cell-based; how it was run: as §4
# [17] = Solubility in water; assay type: physicochemical; conditions: buffer
# Sequence of Toll-like receptor 2 (Homo sapiens) (O60603 whole entry, the tested form may be a part): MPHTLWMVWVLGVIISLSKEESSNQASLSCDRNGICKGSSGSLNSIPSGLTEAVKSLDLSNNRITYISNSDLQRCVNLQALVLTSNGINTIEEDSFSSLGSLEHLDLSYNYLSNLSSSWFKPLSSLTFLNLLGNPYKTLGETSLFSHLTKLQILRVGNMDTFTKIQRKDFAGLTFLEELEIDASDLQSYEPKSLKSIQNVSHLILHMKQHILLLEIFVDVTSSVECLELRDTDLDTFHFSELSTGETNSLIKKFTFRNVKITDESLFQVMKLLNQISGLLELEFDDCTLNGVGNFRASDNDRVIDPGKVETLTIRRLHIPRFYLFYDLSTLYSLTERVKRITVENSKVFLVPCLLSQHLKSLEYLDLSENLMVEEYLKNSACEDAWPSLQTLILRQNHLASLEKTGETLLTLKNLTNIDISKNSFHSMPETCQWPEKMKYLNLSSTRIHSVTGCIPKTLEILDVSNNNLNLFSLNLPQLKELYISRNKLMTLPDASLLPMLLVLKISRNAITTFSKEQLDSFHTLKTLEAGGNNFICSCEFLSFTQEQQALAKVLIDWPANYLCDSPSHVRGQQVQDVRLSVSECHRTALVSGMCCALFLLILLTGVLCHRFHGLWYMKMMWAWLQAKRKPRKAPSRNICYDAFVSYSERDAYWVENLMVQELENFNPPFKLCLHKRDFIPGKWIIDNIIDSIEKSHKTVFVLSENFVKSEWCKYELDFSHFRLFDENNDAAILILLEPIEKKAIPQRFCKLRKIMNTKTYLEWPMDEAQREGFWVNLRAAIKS
# Sequence of Albumin (P02768 whole entry): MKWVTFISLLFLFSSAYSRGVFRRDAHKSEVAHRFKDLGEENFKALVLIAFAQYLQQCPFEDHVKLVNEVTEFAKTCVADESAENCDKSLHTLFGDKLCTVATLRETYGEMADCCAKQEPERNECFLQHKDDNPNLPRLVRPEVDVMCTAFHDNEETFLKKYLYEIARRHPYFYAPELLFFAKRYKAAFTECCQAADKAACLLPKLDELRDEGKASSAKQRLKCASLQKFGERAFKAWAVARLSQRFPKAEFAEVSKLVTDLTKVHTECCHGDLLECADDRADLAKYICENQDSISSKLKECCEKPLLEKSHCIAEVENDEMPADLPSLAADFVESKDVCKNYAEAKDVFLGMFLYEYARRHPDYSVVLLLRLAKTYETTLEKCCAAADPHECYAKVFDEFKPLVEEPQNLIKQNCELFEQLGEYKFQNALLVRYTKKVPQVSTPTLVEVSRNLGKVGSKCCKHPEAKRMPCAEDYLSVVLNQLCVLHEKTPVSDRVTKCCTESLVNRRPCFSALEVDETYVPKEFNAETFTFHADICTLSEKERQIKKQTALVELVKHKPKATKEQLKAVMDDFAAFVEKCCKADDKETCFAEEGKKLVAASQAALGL
Structure (SMILES),inhibition [1],Activity [2],Activity [3],Activity [4],Activity [5],inhibition [6],Activity [7],Activity [8],inhibition (HEK293 [9]),fold change (FC) (Albumin),Activity [10],inhibition (HEK293 [11]),inhibition (HEK293 [12]),inhibition [13],Activity [14],inhibition [15],inhibition (HEK293 [16]),solubility [17]
O=C(O)CCCCCOc1ccc(/C=C/c2cc(O)cc(O)c2)cc1 [RESVERATROL HEXANOIC ACID],25%,Active,inactive,inactive,inactive,11%,Active,inactive,Active,40,Active,Active,Active,49%,Active,20%,Active,Soluble
O=C(O)COc1ccc(/C=C/c2cc(O)cc(O)c2)cc1,–,–,–,–,–,–,–,–,inactive,–,–,inactive,inactive,–,–,–,inactive,–
